Measurements reported in ChEMBL document CHEMBL2346664, “Synthesis, characterization and in vitro anticancer evaluation of novel 1,2,4-triazolin-3-one derivatives” (2013).
The source made the active and inactive calls. The rule behind the calls is not given here.

Legend:
[1] = test system: A549; experiment: Growth inhibition of human A549 cells assessed as cell growth at 10 '-5 M after 48 hrs by sulforhodamine B assay; type: functional; settings: A549, 48 h, read-out: Activity
In short: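 Percent growth at each of the five concentrations of the 48 h continuous-exposure NCI SRB screen. Drug stocks were in DMSO at 400× the top final concentration and diluted in medium with gentamicin. Growth was calculated as [(Ti-Tz)/(C-Tz)]×100 when Ti ≥ Tz, or [(Ti-Tz)/Tz]×100 when Ti < Tz. Tz plates were fixed at drug addition; untreated wells served as control. Absorbance was read at 515 nm.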

[2] = test system: MCF7; experiment: Growth inhibition of human MCF7 cells assessed as cell growth at 10 '-6 M after 48 hrs by sulforhodamine B assay; type: functional; settings: MCF7, 48 h, read-out: Activity
[3] = test system: OVCAR-8; experiment: Growth inhibition of human OVCAR8 cells assessed as cell growth at 10 '-6 M after 48 hrs by sulforhodamine B assay; type: functional; settings: OVCAR-8, 48 h, read-out: Activity
[4] = test system: SK-MEL-2; experiment: Growth inhibition of human SK-MEL-2 cells assessed as cell growth at 10 '-6 M after 48 hrs by sulforhodamine B assay; type: functional; settings: SK-MEL-2, 48 h, read-out: Activity
[5] = test system: UACC-257; experiment: Growth inhibition of human UACC257 cells assessed as growth inhibition at 10 uM after 48 hrs by sulforhodamine B assay; type: functional; settings: UACC-257, 48 h, read-out: GI
[6] = test system: MDA-MB-435; experiment: Growth inhibition of human MDA-MB-435 cells assessed as growth inhibition at 10 uM after 48 hrs by sulforhodamine B assay; type: functional, cell-based
[7] = test system: NCI-H23; experiment: Growth inhibition of human NCI-H23 cells assessed as growth inhibition at 10 uM after 48 hrs by sulforhodamine B assay; type: functional; settings: NCI-H23, 48 h, read-out: GI
[8] = test system: A549; experiment: Growth inhibition of human A549 cells assessed as growth inhibition at 10 uM after 48 hrs by sulforhodamine B assay; type: functional; settings: A549, 48 h, read-out: GI
In short: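 Percent growth inhibition from the single 10^-5 M NCI-60 screen, reported as 100 minus growth percent. Growth percent was measured after 48 h drug exposure at 37 °C, 5% CO2, using TCA fixation, SRB staining and absorbance at 515 nm, against untreated controls and time-zero plates.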

[9] = test system: HL-60(TB); experiment: Growth inhibition of human HL-60(TB) cells assessed as growth inhibition at 10 uM after 48 hrs by sulforhodamine B assay; type: functional, cell-based
In short: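 NCI DTP single high-dose primary screen at 10^-5 M across 60 human tumour lines. Growth percent of treated cells is taken relative to untreated controls: values of 0–100 indicate growth inhibition and values below 0 indicate cytotoxicity. Both growth percent and percentage growth inhibition are reported.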

[10] = test system: T47D; experiment: Growth inhibition of human T47D cells assessed as cell growth at 10 '-4 M after 48 hrs by sulforhodamine B assay; type: functional; settings: read-out: Activity
[11] = test system: SF-539; experiment: Growth inhibition of human SF539 cells assessed as cell growth at 10 '-6 M after 48 hrs by sulforhodamine B assay; type: functional; settings: SF-539, 48 h, read-out: Activity
[12] = test system: MOLT-4; experiment: Growth inhibition of human MOLT4 cells assessed as cell growth at 10 '-6 M after 48 hrs by sulforhodamine B assay; type: functional; settings: MOLT-4, 48 h, read-out: Activity
[13] = test system: MCF7; experiment: Growth inhibition of human MCF7 cells assessed as cell growth at 10 '-7 M after 48 hrs by sulforhodamine B assay; type: functional; settings: MCF7, 48 h, read-out: Activity
[14] = test system: IGROV-1; experiment: Growth inhibition of human IGROV1 cells assessed as cell growth at 10 '-7 M after 48 hrs by sulforhodamine B assay; type: functional; settings: IGROV-1, 48 h, read-out: Activity
[15] = test system: SK-OV-3; experiment: Growth inhibition of human SKOV3 cells assessed as cell growth at 10 '-4 M after 48 hrs by sulforhodamine B assay; type: functional; settings: SK-OV-3, 48 h, read-out: Activity
[16] = test system: M14; experiment: Growth inhibition of human M14 cells assessed as cell growth at 10 '-4 M after 48 hrs by sulforhodamine B assay; type: functional; settings: M14, 48 h, read-out: Activity
[17] = test system: SNB-75; experiment: Growth inhibition of human SNB75 cells assessed as cell growth at 10 '-4 M after 48 hrs by sulforhodamine B assay; type: functional; settings: SNB-75, 48 h, read-out: Activity
[18] = test system: UO-31; experiment: Growth inhibition of human UO31 cells after 48 hrs by sulforhodamine B assay; type: functional; settings: UO-31, 48 h
[19] = test system: NCI-H460; experiment: Growth inhibition of human NCI-H460 cells assessed as cell growth at 10 '-4 M after 48 hrs by sulforhodamine B assay; type: functional; settings: NCI-H460, 48 h, read-out: Activity
[20] = Growth inhibition of human EKVX cells assessed as cell growth at 10 '-4 M after 48 hrs by sulforhodamine B assay; type: functional; settings: read-out: Activity
[21] = test system: SK-OV-3; experiment: Growth inhibition of human SKOV3 cells assessed as cell growth at 10 '-5 M after 48 hrs by sulforhodamine B assay; type: functional; settings: SK-OV-3, 48 h, read-out: Activity
[22] = test system: NCI-H460; experiment: Growth inhibition of human NCI-H460 cells after 48 hrs by sulforhodamine B assay; type: functional; settings: NCI-H460, 48 h
[23] = test system: HOP-62; experiment: Growth inhibition of human HOP62 cells after 48 hrs by sulforhodamine B assay; type: functional; settings: HOP-62, 48 h
In short: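 NCI 60-cell-line five-dose screen. Cells were plated at 5,000–40,000/well by doubling time and grown 24 h at 37 °C, 5% CO2. Time-zero plates were TCA-fixed. Drug from DMSO stock was tested at 0.01, 0.1, 1, 10 and 100 µM final for 48 h continuous exposure. Read-out was SRB at 515 nm. GI50 is the concentration giving 50% reduction in net protein increase versus untreated control.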

[24] = test system: HL-60(TB); experiment: Growth inhibition of human HL-60(TB) cells after 48 hrs by sulforhodamine B assay; type: functional; settings: HL-60, 48 h
In short: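 NCI 60-cell-line five-dose screen over 0.01, 0.1, 1, 10 and 100 µM, with 48 h continuous exposure at 37 °C and 5% CO2 after 24 h pre-incubation (5,000–40,000 cells/well). Cells were TCA-fixed (10% final for adherent, 16% for suspension), stained with SRB and read at 515 nm. GI50 was solved from [(Ti−Tz)/(C−Tz)]×100 = 50 against time-zero plates.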

[25] = test system: SK-MEL-2; experiment: Growth inhibition of human SK-MEL-2 cells assessed as cell growth at 10 '-5 M after 48 hrs by sulforhodamine B assay; type: functional; settings: SK-MEL-2, 48 h, read-out: Activity
[26] = test system: UACC-62; experiment: Growth inhibition of human UACC62 cells assessed as cell growth at 10 '-8 M after 48 hrs by sulforhodamine B assay; type: functional; settings: UACC-62, 48 h, read-out: Activity
[27] = test system: SK-MEL-28; experiment: Growth inhibition of human SK-MEL-28 cells assessed as cell growth at 10 '-8 M after 48 hrs by sulforhodamine B assay; type: functional; settings: SK-MEL-28, 48 h, read-out: Activity
[28] = test system: U-251; experiment: Growth inhibition of human U251 cells assessed as cell growth at 10 '-8 M after 48 hrs by sulforhodamine B assay; type: functional; settings: U-251, 48 h, read-out: Activity
[29] = read-out: LD50 (the source's name)

Compound `Cc1cc(=O)oc2cc(OCCn3c(C)nn(-c4ccc(Cl)cc4)c3=O)ccc12` has a growth at 10 µM [1] of 37%, a growth at 1 µM [2] of 77% and a growth at 1 µM [3] of 97%. The growth at 1 µM [4] was 112%, the inhibition of growth at 10 µM [5] was 77.5% and the “growth inhibition (GI)” value [6] was “Active”. For the same compound, the inhibition of growth at 10 µM [7] was 54.2%, the inhibition of growth at 10 µM [8] was 69.8% and the “growth inhibition (GI)” value [9] was “Active”. It also gave a growth at 100 µM [10] of 36%, a growth at 1 µM [11] of 88% and a growth at 1 µM [12] of 100%. For the same compound, the growth at 0.1 µM [13] was 93%, the growth at 0.1 µM [14] was 112% and the growth at 100 µM [15] was -7%. The growth at 100 µM [16] was 28%, the growth at 100 µM [17] was -25% and the GI50 [18] was 1270 nM. The TGI [18] was > 1000 nM, the CC50 [18, 29] was > 1000 nM and the growth at 100 µM [19] was 8%. The growth at 100 µM [20] was 55%, the growth at 10 µM [21] was 16% and the GI50 [22] was 2800 nM. For the same compound, the TGI [22] was > 1000 nM, the CC50 [22, 29] was > 1000 nM and the GI50 [23] was 3050 nM. The TGI [23] was 3290 nM, the CC50 [23, 29] was > 1000 nM and the GI50 [24] was 2800 nM. The growth at 10 µM [25] was 62%, the growth at 0.01 µM [26] was 97% and the growth at 0.01 µM [27] was 105%. It also gave a growth at 0.01 µM [28] of 98%.
